ChEMBL document CHEMBL1125360 (J Med Chem, 1992)
Where a SMILES comes first, the peptide text is derived from it. [ ]: non-standard residue; d: D form. The star is where a group is joined. Tyr(Nα,Nα-allyl2) = C=CCN(CC=C)[C@@H](Cc1ccc(O)cc1)C(=O)*; Aib = CC(C)(N)C(=O)O

What was measured:
Mus musculus [1] = species on record: Mus musculus; assay: The compound was tested for opioid agonist activity against mouse vas deferens (MVD); format: functional
In short: (§1)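 Electrically stimulated guinea pig ileal longitudinal muscle and mouse vas deferens. For full agonists, 4-6 concentrations gave concentration-response curves compared with standard agonists in the same preparation. IC50 is the concentration giving a half-maximal response, with 95% confidence limits.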

[2] = molecular target: Kappa-type opioid receptor (Cavia porcellus, UniProt P41144); assay: The compound was evaluated for binding affinity against the opioid receptor kappa in guinea pig brain membranes using [3H]- U-69,593; format: cell membranes, Membrane
Sequence of Kappa-type opioid receptor (P41144 whole entry): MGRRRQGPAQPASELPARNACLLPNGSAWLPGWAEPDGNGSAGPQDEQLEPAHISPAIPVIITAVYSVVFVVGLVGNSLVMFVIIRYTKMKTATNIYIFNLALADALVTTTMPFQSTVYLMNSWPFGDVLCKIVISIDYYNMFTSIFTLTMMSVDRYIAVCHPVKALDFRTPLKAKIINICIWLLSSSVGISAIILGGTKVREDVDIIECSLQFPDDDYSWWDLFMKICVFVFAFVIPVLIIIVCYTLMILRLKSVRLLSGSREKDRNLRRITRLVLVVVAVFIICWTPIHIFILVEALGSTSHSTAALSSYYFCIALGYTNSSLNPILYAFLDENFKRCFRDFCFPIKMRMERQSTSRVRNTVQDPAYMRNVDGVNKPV
In short: (§2)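 Competition binding on guinea pig brain membranes. δ sites labelled with [3H]DPDPE, μ with [3H]DAMGO, κ with [3H]U69593. A footnote also describes κ labelling with [3H]ethylketazocine in the presence of 1 µM DAMGO.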

[3] = molecular target: Mu-type opioid receptor (Cavia porcellus) (UniProt P97266); assay: Selectivity for mu to delta opioid receptors was determined
Sequence of Mu-type opioid receptor (Cavia porcellus) (P97266 whole entry): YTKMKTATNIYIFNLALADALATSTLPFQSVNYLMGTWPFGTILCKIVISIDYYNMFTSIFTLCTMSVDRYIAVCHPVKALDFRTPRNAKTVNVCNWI

Cavia porcellus [4] = species on record: Cavia porcellus; assay: The compound was evaluated for antagonistic activity by incubating with the smooth muscle preparation (GPI) for 15 min prior to testing with Ethylketazocine (EK); format: functional, Muscle tissue
In short: (§3)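 Electrically stimulated guinea pig ileal longitudinal muscle or mouse vas deferens. Test ligand incubated 15 min before standard agonist challenge (morphine, ethylketazocine or DADLE). Ligand at 100 nM, or at 10, 20 or 30 nM when it had agonist activity, kept at or below its ED20.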

Mus musculus [5] = species on record: Mus musculus; assay: The compound was evaluated for antagonistic activity by incubating with the smooth muscle preparation (MVD) for 15 min prior to testing with DADLE; format: functional, Muscle tissue; in short: as §3
[6] = system: Delta-type opioid receptor; assay: Selectivity for kappa to delta opioid receptors was determined; conditions: Cavia porcellus
Cavia porcellus [7] = species on record: Cavia porcellus; assay: The compound was tested for opioid agonist activity against guinea pig ileal longitudinal muscle (GPI); format: functional, Muscle tissue; in short: as §1
Mu-type opioid receptor [8] = molecular target: T1, Mu-type opioid receptor (Cavia porcellus, UniProt P97266); assay: The compound was evaluated for binding affinity against opioid receptor mu in guinea pig brain membranes using [3H]- DAMGO as ligand; format: cell membranes, Membrane; in short: as §2
T1 sequence (P97266 whole entry): as above

Cavia porcellus [9] = species on record: Cavia porcellus; assay: The compound was evaluated for antagonistic activity by incubating with the smooth muscle preparation (GPI) for 15 min prior to testing with morphine; format: functional, Muscle tissue; in short: as §3
Mus musculus [10] = species on record: Mus musculus; assay: The compound was evaluated for antagonistic activity by incubating with the smooth muscle preparation (MVD) for 15 min prior to testing with morphine; format: functional, Muscle tissue; in short: as §3
Opioid receptor = Opioid receptor (Mus musculus, UniProt P42866+P32300+P33534); assay: Compound was tested for agonistic activity against the opioid receptor in electrically stimulated mouse vas deference; format: functional; in short: as §1
Cavia porcellus [11] = species on record: Cavia porcellus; assay: Opiod agonistic activity against delta enriched smooth muscle preparation; format: functional; conditions: Muscle tissue
Mus musculus [12] = species on record: Mus musculus; assay: The compound was evaluated for antinociceptive potency using tail flick assay in mice; format: functional
In short: (§4)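 Mouse antinociception by abdominal stretch or tail flick assay. Test compound given icv. ED50 in nmol/mouse with 95% confidence limits.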

Cavia porcellus [13] = species on record: Cavia porcellus; assay: Antagonistic activity against EK in guinea pig ileal longitudinal muscle (GPI); format: functional, Muscle tissue; in short: as §3
Mus musculus [14] = species on record: Mus musculus; assay: Antagonistic activity against morphine in smooth muscle preparation (MVD); format: functional, Muscle tissue; in short: as §3
Mus musculus [15] = species on record: Mus musculus; assay: Antagonistic activity against DADLE in smooth muscle preparation (MVD); format: functional, Muscle tissue; in short: as §3
Cavia porcellus [16] = species on record: Cavia porcellus; assay: Antagonistic activity against morphine in guinea pig ileal longitudinal muscle (GPI); format: functional, Muscle tissue; in short: as §3
[17] = The compound was evaluated for binding affinity against Opioid receptor delta 1 in guinea pig brain membrane using [3H]- DPDPE as ligand
Mus musculus [18] = species on record: Mus musculus; assay: The compound was evaluated for antinociceptive potency using abdominal stretch assay in mice; format: functional, Abdomen; set-up: unit not given here; in short: as §4
Mus musculus [19] = species on record: Mus musculus; assay: The compound was tested for antagonizing the antinociceptive potency of DSLET using abdominal assay in mice.(values in the parenthesis indicate 95% confidence limits); format: functional, Abdomen
Mus musculus [20] = species on record: Mus musculus; assay: Effect of the opioid antagonist (beta-funaltrexamine, mu) on the antinociceptive potency using abdominal stretch assay in mice.; format: functional, Abdomen
In short: (§5)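 Mice pretreated sc with β-FNA 20 µmol/kg 24 h before, norBNI 12 µmol/kg 2 h before, or NTI 44 µmol/kg 0.5 h before. Test compound then given icv in the abdominal stretch or tail flick assay. ED50 ratio is pretreated ED50 divided by control ED50, with 95% confidence limits.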

Mu-type opioid receptor [21] = molecular target: T1, Mu-type opioid receptor; assay: The compound was evaluated for binding affinity against Opioid receptor mu 1 in guinea pig brain membranes; format: cell membranes, Membrane; in short: as §2
Mus musculus [22] = species on record: Mus musculus; assay: The compound was tested for antagonizing the antinociceptive potency of DPDPE using abdominal assay in mice.(values in the parenthesis indicate 95% confidence limits); format: functional, Abdomen
Mus musculus [23] = species on record: Mus musculus; assay: The compound was tested for antagonizing the antinociceptive potency of U-50,488H using abdominal assay in mice.(values in the parenthesis indicate 95% confidence limits); format: functional, Abdomen
Mus musculus [24] = species on record: Mus musculus; assay: Effect of the opioid antagonist (norbinaltorphimine, kappa) on the antinociceptive potency using abdominal stretch assay in mice.; format: functional, Abdomen; in short: as §5
Mus musculus [25] = species on record: Mus musculus; assay: Effect of the opioid antagonist (naltrindole, delta) on the antinociceptive potency using tail flick assay; format: functional; in short: as §5
Mus musculus [26] = species on record: Mus musculus; assay: The compound was tested for antagonizing the antinociceptive potency of morphine using abdominal assay in mice.(values in the parenthesis indicate 95% confidence limits); format: functional, Abdomen
Mus musculus [27] = species on record: Mus musculus; assay: Effect of the opioid antagonist (naltrindole, delta) on the antinociceptive potency using abdominal stretch assay in mice; format: functional, Abdomen; in short: as §5
Mus musculus [28] = species on record: Mus musculus; assay: The compound was evaluated for antinociceptive potency using abdominal stretch assay in mice.; format: functional, Abdomen; in short: as §4
Mus musculus [29] = species on record: Mus musculus; assay: The compound was tested for antagonizing the antinociceptive potency of DSLET using abdominal assay in mice.; format: functional, Abdomen
In short: (§6)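 Mice, abdominal stretch assay. Agonist peak times after icv dosing: DSLET 10 min, DPDPE 20 min, U50488H 15 min, morphine 30 min. Read-out is the agonist ED50 ratio with 95% confidence limits.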

Cavia porcellus [30] = species on record: Cavia porcellus; assay: Opiod agonistic activity against delta enriched smooth muscle preparation.; format: functional; conditions: Muscle tissue
Mus musculus [31] = species on record: Mus musculus; assay: The compound was tested for antagonizing the antinociceptive potency of U-50,488H using abdominal assay in mice; format: functional, Abdomen; in short: as §6
Mus musculus [32] = species on record: Mus musculus; assay: Effect of the opioid antagonist (norbinaltorphimine, kappa) on the antinociceptive potency using tail flick assay in mice; format: functional
In short: (§7)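 Mice, tail flick assay. Antagonist given sc beforehand: beta-FNA 20 µmol/kg 24 h before, or norBNI 12 µmol/kg 2 h before. Test compound then given icv. ED50 ratio = ED50 of test compound in pretreated mice divided by control ED50, with 95% confidence limits.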

Mus musculus [33] = species on record: Mus musculus; assay: The compound was tested for antagonizing the antinociceptive potency of morphine using abdominal assay in mice; format: functional, Abdomen; in short: as §6
Mus musculus [34] = species on record: Mus musculus; assay: Effect of the opioid antagonist (beta-funaltrexamine, mu) on the antinociceptive potency using tail flick assay in mice.(values in the parenthesis indicate 95% confidence limits); format: functional; in short: as §7
Mus musculus [35] = species on record: Mus musculus; assay: The compound was tested for antagonizing the antinociceptive potency of DPDPE using abdominal assay in mice.; format: functional, Abdomen; in short: as §6

Compound | Max response (Mus musculus [1]) | Ki [2] | Ratio [3] | Ratio [6] | Max response (Cavia porcellus [7]) | Ki (Mu-type opioid receptor [8]) | IC50 (Opioid receptor) | ED50 (Mus musculus [12]) | IC50 ratio (Cavia porcellus [13]) | IC50 ratio (Mus musculus [14]) | IC50 ratio (Mus musculus [15]) | IC50 ratio (Cavia porcellus [16]) | ED50 (Mus musculus [18]) | other results
Oc1ccc2c3c1O[C@H]1c4[nH]c5ccccc5c4C[C@H]4[C@@H](C2)N(C/C=C/c2ccccc2)CC[C@]314 | 19% | > 1000 nM | > 9 | > 9 | 2% | > 1000 nM |  |  |  |  |  |  |  | IC50 ratio (Cavia porcellus [4]): 0.9; IC50 ratio (Mus musculus [5]): 0.8; IC50 ratio (Cavia porcellus [9]): 0.8; IC50 ratio (Mus musculus [10]): 1.1
Oc1ccc2c3c1O[C@H]1c4[nH]c5ccccc5c4C[C@H]4[C@@H](C2)N(CCc2ccccc2)CC[C@]314 |  | 2620 nM | 8 | 120 | 1900% | 173 nM | 179 nM | 6.3 nmol/mouse | 0.9 | 0.9 | 0.6 | 0.8 |  | IC50 (Cavia porcellus [11]): 174 nM
C=CCN(CC=C)[C@@H](Cc1ccc(O)cc1)C(=O)NC(C)(C)C(=O)NC(C)(C)C(=O)N[C@@H](Cc1ccccc1)C(=O)N[C@@H](CC(C)C)C(=O)O ({Tyr(Nα,Nα-allyl2)}-[Aib][Aib]FL-OH) |  |  | > 29 | > 29 |  |  |  |  |  |  |  |  |  | Ki [17]: 35 nM
Oc1ccc2c3c1O[C@H]1c4[nH]c5ccccc5c4C[C@@]4(O)C(C2)NCC[C@]314 |  | > 1000 nM | 224 | > 357 | 41% |  | 124 nM | 10.9 nmol/mouse | 0.8 | 0.7 | 0.9 | 0.7 | 1.1 | IC50 (Cavia porcellus [11]): 121 nM; ED50 ratio (Mus musculus [19]): 5.4; ED50 ratio (Mus musculus [20]): 0.9; Ki (Mu-type opioid receptor [21]): > 1000 nM; ED50 ratio (Mus musculus [22]): 2.5; ED50 ratio (Mus musculus [23]): 0.7; ED50 ratio (Mus musculus [24]): 1.6; ED50 ratio (Mus musculus [25]): 1.6; ED50 ratio (Mus musculus [26]): 1.1; ED50 ratio (Mus musculus [27]): 1.2
CN1CC[C@]23c4c5ccc(O)c4O[C@H]2c2[nH]c4ccccc4c2C[C@@]3(O)[C@H]1C5 [OXYMORPHINDOLE] | 65% |  | 669 | 6380 | 12% |  |  |  | 0.9 | 0.9 | 1.3 | 0.9 |  | ED50 (Mus musculus [28]): 0.019 nM; Ki [17]: 0.7 nM
CN1CC[C@]23c4c5ccc(O)c4O[C@H]2c2oc4ccccc4c2C[C@@]3(O)[C@H]1C5 | 41% |  |  |  | 23% |  |  |  |  |  |  |  |  | IC50 ratio (Cavia porcellus [4]): 0.8; IC50 ratio (Mus musculus [5]): 10.2; IC50 ratio (Cavia porcellus [9]): 0.5; IC50 ratio (Mus musculus [10]): 0.8
CN1CC[C@]23c4c5ccc(O)c4O[C@H]2c2c(c4ccccc4n2C)C[C@@]3(O)[C@H]1C5 | 23% |  |  |  | 9% |  |  |  | 0.5 | 1 | 1.2 | 0.7 | 0.01 | 
CN1CC[C@]23c4c5ccc(O)c4O[C@H]2c2[nH]c4ccccc4c2C[C@H]3[C@H]1C5 | 34% |  |  |  | 9% |  |  |  | 0.5 | 0.9 | 4.2 | 1 |  | 
CSCC[C@H](NC(=O)[C@H](Cc1ccc(O)cc1)NC(=O)CNC(=O)CNC(=O)[C@H](Cc1ccccc1)NC(=O)[C@H](CC(C)C)NC(=O)[C@H](N)CO)C(=O)N[C@H](C(=O)O)[C@@H](C)O |  |  |  |  |  |  |  | 0.45 nmol/mouse |  |  |  |  | 0.0032 | 
Oc1ccc2c3c1O[C@H]1c4[nH]c5ccccc5c4C[C@H]4C(C2)NCC[C@]314 |  | 5.3 nM | 71 | 176 | 20% | 375 nM | 85 nM |  | 1.3 | 1 | 0.8 | 0.6 |  | 
Oc1ccc2c3c1O[C@H]1c4[nH]c5ccccc5c4C[C@@]4(O)[C@@H](C2)N(CCc2ccccc2)CC[C@]314 |  | > 1000 nM |  |  | 15% | > 1000 nM | 171 nM | 2.2 nmol/mouse | 0.8 | 0.9 | 0.6 | 0.8 | 0.4 | ED50 ratio (Mus musculus [20]): 1.3; ED50 ratio (Mus musculus [29]): 2.8; IC50 (Cavia porcellus [30]): 76 nM; ED50 ratio (Mus musculus [31]): 0.6; ED50 ratio (Mus musculus [32]): 21.6; ED50 ratio (Mus musculus [24]): 5.5; ED50 ratio (Mus musculus [25]): 3.2; ED50 ratio (Mus musculus [33]): 0.4; ED50 ratio (Mus musculus [34]): 5.8; ED50 ratio (Mus musculus [27]): 4; ED50 ratio (Mus musculus [35]): 1.4
Oc1ccc2c3c1O[C@H]1c4[nH]c5ccccc5c4C[C@@]4(O)[C@@H](C2)N(CC2CC2)CC[C@]314 [NALTRINDOLE] |  |  |  |  |  |  |  |  |  |  |  |  |  | ED50 (Mus musculus [28]): 0.04 nM
